Measured values from ChEMBL document CHEMBL1681701, “Huprines as a new family of dual acting trypanocidal-antiplasmodial agents” (Bioorg Med Chem, 2011).
Where a name gives a salt, the structure may show the parent alone.

Legend:
[1] = test system: Trypanosoma brucei; test: Antitrypanosomal activity against Trypanosoma brucei 427; type: functional, organism-based
[2] = Selectivity index, ratio of IC50 for rat L6 cells to IC50 for chloroquine-resistant Plasmodium falciparum K1; type: toxicity, cell-based; details: read-out: Selectivity Index
[3] = test system: Trypanosoma brucei; test: Trypanocidal activity against bloodstream form of Trypanosoma brucei 427 after 48 hrs; type: functional, organism-based; details: Trypanosoma brucei, 427, 48 h
[4] = test system: Plasmodium falciparum; test: Antiplasmodial activity against chloroquine-resistant Plasmodium falciparum K1; type: functional, organism-based
In short: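 K1 parasites grown in human A+ erythrocytes in RPMI 1640 with A+ serum and D-glucose; predominantly early ring-stage cultures used. Twofold serial dilutions run in duplicate from DMSO stocks (final DMSO ≤0.5%), at 2.5% haematocrit and 1% parasitaemia. Incubation was 48 h at 37 °C under 93% N2/3% O2/4% CO2. Growth was read as lactate dehydrogenase activity (APAD/NBT, 550 nm), and IC50 was taken by linear regression.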

[5] = test system: L6; test: Cytotoxicity against rat L6 cells after 6 days by Alamar blue assay; type: cell-based; details: L6, 144 h
In short: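 Rat skeletal myoblast L6 cells seeded at 1 × 10^4 ml−1 in growth medium with a range of compound concentrations and held 6 days at 37 °C. Alamar Blue was then added and fluorescence read after a further 8 h. IC50 is the mean of triplicate experiments ± SEM.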

[6] = Selectivity index, ratio of IC50 for rat L6 cells to IC 50 for Trypanosoma brucei 427; type: toxicity, cell-based; details: L6 cells versus Trypanosoma brucei 427, read-out: Selectivity Index

SMILES	IC50 [1] [nM]	IC50 [3] [nM]	IC90 [3] [nM]	IC50 [5] [nM]	further results
CC(C)C1=CC2Cc3nc4ccccc4c(N)c3C(C1)C2 (centres undefined)	300	–	–	–	–
Nc1c2c(nc3ccccc13)CC1C=C(c3ccccc3)CC2C1 (centres undefined)	–	1650	4700	3510	selectivity ratio [2]: 2.1; IC50 [4]: 7120 nM; selectivity ratio [6]: 2.1
CCC1=C[C@@H]2Cc3nc4cc(Cl)ccc4c(N)c3[C@H](C1)C2 [HUPRINE X HYDROCHLORIDE]	300	840	–	12500	–
C=CCC1=CC2Cc3nc4ccccc4c(N)c3C(C1)C2 (centres undefined)	300	–	–	–	–
CC1=CC2Cc3nc4cc(Cl)ccc4c(N)c3C(C1)C2 (centres undefined)	300	–	–	–	–
CC1=CC2Cc3nc4cccc(F)c4c(N)c3C(C1)C2 (centres undefined)	–	3710	15800	–	–
